From PubChem BioAssay
Shown are actives, neighbours in structure and some others; about 2.3% of the full set was active somewhere.
Rpn11 block: Rpn11 (PSMD14) deubiquitinase inhibitors, primary screen, biochemical, fluorescence polarization, uHTS | human 26S proteasome, Ub4-pepOG fluorescence polarization; 20S core pre-blocked with epoxomicin | inhibition, % at 20 µM | actives 0.59% (n = 360,000) | AID 588493, 2011;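 active = inhibition at 20 µM, scaled to each plate's controls, above about 33%, limit read from the data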
DNMT1 inh: human DNMT1 methyltransferase inhibitors, primary screen, biochemical, molecular beacon, fluorescence, HinP1I cleavage, uHTS; AID 588458, 2011; inhibition (reported as % activation of signal), % at 10 µM; actives 0.83% (n = 360,000); in the data active = inhibition above about 50%
Target sequence (P26358 504-1616 limits assumed): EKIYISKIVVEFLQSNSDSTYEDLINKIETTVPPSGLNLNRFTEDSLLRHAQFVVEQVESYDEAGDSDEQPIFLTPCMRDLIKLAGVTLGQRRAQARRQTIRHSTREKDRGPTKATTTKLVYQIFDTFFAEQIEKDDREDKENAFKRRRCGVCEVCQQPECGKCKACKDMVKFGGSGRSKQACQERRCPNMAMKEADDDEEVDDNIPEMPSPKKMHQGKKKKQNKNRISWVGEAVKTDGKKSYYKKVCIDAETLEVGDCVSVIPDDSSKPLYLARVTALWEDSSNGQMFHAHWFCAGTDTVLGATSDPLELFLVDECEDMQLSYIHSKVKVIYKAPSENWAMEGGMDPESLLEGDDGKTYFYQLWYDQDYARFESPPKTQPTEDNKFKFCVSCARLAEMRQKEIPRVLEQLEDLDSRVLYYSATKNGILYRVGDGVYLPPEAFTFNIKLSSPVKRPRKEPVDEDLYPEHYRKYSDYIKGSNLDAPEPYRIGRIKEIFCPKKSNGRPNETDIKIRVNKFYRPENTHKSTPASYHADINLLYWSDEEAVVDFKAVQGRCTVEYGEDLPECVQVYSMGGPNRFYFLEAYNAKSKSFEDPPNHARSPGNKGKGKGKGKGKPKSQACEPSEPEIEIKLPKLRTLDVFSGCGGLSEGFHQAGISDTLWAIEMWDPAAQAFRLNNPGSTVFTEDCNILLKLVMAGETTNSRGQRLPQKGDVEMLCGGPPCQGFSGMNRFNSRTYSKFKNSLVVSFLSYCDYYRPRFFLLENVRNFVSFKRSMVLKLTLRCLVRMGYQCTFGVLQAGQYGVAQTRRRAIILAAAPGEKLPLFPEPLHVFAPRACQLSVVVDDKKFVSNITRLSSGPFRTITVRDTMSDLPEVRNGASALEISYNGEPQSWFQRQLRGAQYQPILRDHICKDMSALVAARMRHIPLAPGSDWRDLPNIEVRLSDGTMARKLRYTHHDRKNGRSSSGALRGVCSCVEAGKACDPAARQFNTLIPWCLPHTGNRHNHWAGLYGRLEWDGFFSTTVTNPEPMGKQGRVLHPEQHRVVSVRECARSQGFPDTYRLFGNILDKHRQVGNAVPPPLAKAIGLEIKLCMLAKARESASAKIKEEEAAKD
SUMO1-SIM PPI: modulators of SUMO1 protein-protein interactions, primary screen, biochemical, uHTS | Small ubiquitin-related modifier 1 (Homo sapiens), P63165 | SUMO1 binding to a labelled peptide, TR-FRET, 1 h | inhibition, % at 20 µM | actives 0.33% (n = 360,000) | AID 602429, 2012; in the data active = inhibition above about 37%
SKN-1 block: suppressors of acrylamide-induced Pgst-4::GFP reporter in worms, primary screen, SKN-1 inhibitor project, whole organism, uHTS, GFP/RFP fluorescence ratio, strain VP596 | C. elegans VP596 Pgst-4::GFP/RFP ratio, 24 h | inhibition, % at 21.8 µM | actives 0.49% (n = 360,000);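 active = interference check ratio from 0.5 to 1.5 plus GFP to RFP signal ratio inhibition reaching or exceeding a fixed threshold, cut at about 30% in these data, passing the limit was not always enough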
MT1-MMP act inh: blockers of MT1-MMP proenzyme processing, primary screen, HT1080 RFP-PRO-GFP cells, GFP/RFP fluorescence; Matrix metalloproteinase-14 (Homo sapiens), P50281; GFP/RFP ratio fluorescence, overnight; percent of plate control window, DMSO zero; GFP/RFP ratio change, % at 20 µM; actives 0.061% (n = 360,000);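 active = GFP/RFP ratio change of at least 30% with cell ATP level not reduced by more than half and red fluorescence within 50% of control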
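Test system: HT1080 cells expressing an RFP-PRO-GFP fluorescent reporter construct / Compound dosing: single-point 20 µM compound, 1% DMSO / Schedule: cells overnight before dosing, compound overnight, 37 °C, 5% CO2 / Evaluation: GFP/RFP fluorescence ratio / Control set: DMSO and RFP-L50D-GFP cell wells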
CSN inh: inhibitors of CSN-mediated cullin deneddylation, primary screen, biochemical, fluorescence polarization, uHTS; COP9 signalosome complex subunit 5 (Homo sapiens), Q92905; inhibition, % at 12.5 µM; Purified CSN, SCF-Nedd8-OG deneddylation; actives 0.38% (n = 360,000);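 active = pattern-corrected inhibition above about 35%, with an unprinted fluorescence ratio check between 0.5 and 1.5, limit read from the data, passing the limit was not always enough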;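 also: 0% = enzyme with substrate and 100% = substrate without enzyme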
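Detection – fluorescence polarization · System – HEK293T-derived human Csn5 enzyme · Controls – substrate-only high control, full reaction low control · Timing – 90 min, room temperature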
Rpn11 inh conf: Rpn11 (PSMD14) deubiquitinase inhibitors, confirmation, biochemical, fluorescence polarization, single concentration. shares compounds with Rpn11 block. purified human 26S proteasome, Ub4-pepOG fluorescence polarization; proteasome pretreated with epoxomicin. inhibition, % at 20 µM. actives 29% (n = 1,900). AID 602318, 2012
MMP-2 counter: MMP-2 enzyme inhibition, confirmation, counter-screen for RPN11 inhibitor project, biochemical, fluorescence, single concentration; recombinant MMP-2, FRET peptide cleavage fluorescence; inhibition, % at 20 µM; shares compounds with Rpn11 block; actives 4% (n = 1,900);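 also: human MMP-2 activated beforehand with APMA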
Thrombin FP: bovine thrombin protease inhibition, confirmation, counter-screen for Rpn11 inhibitor project, biochemical, fluorescence polarization, single concentration; shares compounds with Rpn11 block; bovine thrombin cleavage of Ub4-pepOG; inhibition, % at 20 µM; actives 13% (n = 1,900);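 active = mean inhibition at least 40% at 20 µM, or signal 3 deviations below plate average, so some actives read negative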;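 also: plate controls were thrombin with DMSO for no effect and buffer wells lacking thrombin for full effect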
* hit, by the source's call; · = no result shown; + = active, no number. Rule as the data show it, unless noted: active = inhibition above about 40%; inactive = the rest.

SMILES	Rpn11 block	DNMT1 inh	SUMO1-SIM PPI	SKN-1 block	MT1-MMP act inh	CSN inh	Rpn11 inh conf	MMP-2 counter	Thrombin FP
CC1(C(=O)NCc2cccs2)CCN1C(=O)Cc1cccc2ccccc12 (stereo not drawn)	-2.2	6.4	-4.0	14.4	2.1	-1.2	·	·	·
O=C(NCC[C@@H]1CC[C@@H](NC(=O)c2cnccn2)[C@@H](CO)O1)c1ccc2c(c1)OCO2	·	·	0.5	1.1	2.3	3.4	·	·	·
O=C1/C(=C/c2ccc(O)c(O)c2)Oc2cc(O)ccc21	86.3*	6.2	-24.2	20.4	-36.2	29.6	49.0*	3.5	29.9
O=C(Nc1cccc2c1CCCC2)c1cc(C2CCCCN2C(=O)CCCc2ccccc2)on1 (stereo not drawn)	-3.0	9.5	4.0	-7.7	-9.8	1.6	·	·	·
Nc1c(C(=O)N/N=C/c2cccnc2)oc2nc(-c3ccccc3)cc(-c3ccco3)c12	62.1*	-11.7	-4.7	-14.1	-5.0	-3.3	-51.0	-80.7	+
CCCCCCCCCCCC1N=C(N)NC(CCCO)=C1C(=O)OC (stereo not drawn)	85.9*	-12.7	102.7*	-9.3	-7.7	15.9	49.3*	-27.8	-34.7
O=C(N/N=C/c1cc(Br)c(O)c(Br)c1)c1cc2c(ccc3ccccc32)o1	73.9*	7.8	29.4	6.7	-1.8	12.0	59.0*	-6.4	138.9*
COc1ccc(N2C(=O)c3ccc(NC(C)=O)cc3C2=O)cc1	40.7*	-0.7	-23.1	-2.0	-1.0	3.2	-18.4	31.4	-22.0
Cc1ccccc1CC(=O)Nc1ccc(C(=O)N2CCCC2)cc1	38.7*	13.1	-1.6	3.4	-3.1	0.4	3.1	-27.8	-11.9
COc1ccccc1NC(=O)CCC(=O)Nc1ccccc1OC	7.9	15.7	1.5	-11.1	-3.8	-3.1	·	·	·
Cc1nnc2c(NCCC(C)C)nc3ccccc3n12	-0.3	-0.5	-0.8	23.3	21.4	1.6	·	·	·
Cc1ccc2ccccc2c1C(O)c1ncc(-c2ccccc2)[nH]1 (stereo not drawn)	-3.1	-1.2	-6.9	15.8	-5.4	-4.7	·	·	·
Cc1nc2c(OCc3ccc(C#N)cc3)cccn2c1N(C)C(=O)CCC1CCCC1	5.3	-10.7	3.0	19.4	2.2	4.2	·	·	·
COc1ccc(OC)c(/C=C2\Oc3cc(OCC(=O)N4CCC[C@H]4C(=O)O)ccc3C2=O)c1	5.4	-6.4	5.1	-7.4	-63.3	6.7	·	·	·
Cc1ccc(-c2nnc(-c3ccccc3Br)o2)cc1	3.6	0.3	2.4	-8.9	0.8	-2.3	·	·	·
COc1ccc(NS(=O)(=O)c2ccc(N3CCOCC3)c(NC(=O)c3ccc(F)cc3)c2)cc1	5.2	4.5	0.0	-6.3	3.1	3.6	·	·	·
CCC/C=C/c1ccc(CN2C(C(C)C)C(=O)N(Cc3cn(Cc4ccco4)nn3)CCS2(=O)=O)cc1 (stereo not drawn)	6.5	-9.6	5.3	7.1	1.7	8.5	·	·	·
COc1ccc(CSC(=S)NNc2ccccc2)cc1	1.3	-18.2	5.4	11.9	3.7	-0.2	·	·	·
C#CCOCCOCCOCCNc1nc(N2CCN(C(=O)[C@H]([C@@H](C)CC)n3cc([C@@H](N)Cc4ccc(O)cc4)nn3)CC2)nc(N2CCN(C(=O)[C@H](Cc3cc4ccccc4[nH]3)n3cc([C@@H](N)CC(C)C)nn3)CC2)n1	63.7*	-3.6	-15.2	17.9	-0.4	20.0	9.4	38.2	-8.9
CCOC(=O)C1=C[C@@H](C2CCCC2)N(S(=O)(=O)c2ccc([N+](=O)[O-])cc2)[C@H]1c1ccccc1	7.7	-0.8	-3.2	-1.2	-7.3	-10.0	·	·	·
CC(=O)Oc1ccc(/C=N\NC(=O)c2cc3c(ccc4ccccc43)o2)cc1	129.1*	28.4	-20.5	20.5	·	21.7	55.5*	-201.5	-14.8
CC(C)(C)NC(=O)C(c1ccccc1F)n1c(=O)c(-c2cc3ccccc3[nH]2)nc2ccccc21 (stereo not drawn)	·	·	-7.3	-2.1	-7.9	2.0	·	·	·
O=C(O)c1ccccc1N/N=C/C1=C(N2CCOCC2)C(=C\c2ccccc2)/CC1	60.3*	8.3	11.4	-6.0	-8.2	23.2	15.4	-33.7	-84.1
COC(=O)c1cc(Br)c(=O)n(CCc2ccc(F)cc2)c1	93.0*	-6.7	1.9	34.5	2.5	1.8	-16.5	-20.3	-16.4
CC(=O)Nc1ccc(/C(C)=N/NC(=O)c2ccc(COc3ccccc3Cl)o2)cc1	69.5*	21.5	21.4	9.8	-10.4	4.2	46.1*	-102.1	16.1
SMILES	Rpn11 block	DNMT1 inh	SUMO1-SIM PPI	SKN-1 block	MT1-MMP act inh	CSN inh	Rpn11 inh conf	MMP-2 counter	Thrombin FP
CCc1cc(C(=O)OC)c(NC(=O)CC2Nc3cc(C)c(C)cc3NC2=O)s1 (stereo not drawn)	·	8.9	-3.5	3.6	-14.5	5.6	·	·	·
COc1cc(NC(=O)C2CCC(CNc3c(N4CCC(C)CC4)c(=O)c3=O)CC2)cc(OC)c1 (stereo not drawn)	-2.2	-2.6	7.6	3.0	7.0	-0.8	·	·	·
CC1CC(C)CN(C(=O)c2cccc3c2-c2ccccc2C3=O)C1 (stereo not drawn)	0.7	1.1	-23.0	0.8	2.2	0.3	·	·	·
COC(=O)C1=CN(c2ccc(C(C)(C)C)cc2)C(N)=C(C#N)C1c1ccccc1F (stereo not drawn)	·	·	-4.4	-10.3	2.1	-3.5	·	·	·
CCCNC(=O)C1(C)CCN(C(=O)c2sccc2C)C1 (stereo not drawn)	-9.0	3.2	2.1	5.2	1.6	-0.2	·	·	·
CCN(CC)c1nc2cc(C)ccc2cc1/C=C(\C#N)C(N)=O	49.0*	-3.6	-6.7	10.9	-20.5	7.9	14.8	10.8	9.8
N#C/C(=C\C1=C(N2CCOCC2)C(=C\c2ccc(Cl)cc2)/CC1)C(=O)Nc1ccccc1F	57.7*	38.7	-22.1	30.3	4.5	16.6	56.4*	2.9	-34.2
